Published values of several laboratories.
Protocols differ between the studies behind these lines.
GRM2: Metabotropic glutamate receptor 2 (GRM2, Homo sapiens, UniProt Q14416)
NMUR1: Neuromedin-U receptor 1 (NMUR1, Homo sapiens, UniProt Q9HB89)
EPHX2: Bifunctional epoxide hydrolase 2 (EPHX2, Homo sapiens, UniProt P34913)
LCK: Tyrosine-protein kinase Lck (LCK, Homo sapiens, UniProt P06239)
ALPI: Intestinal-type alkaline phosphatase (ALPI, Bos taurus, UniProt P19111)
Maob: Amine oxidase [flavin-containing] B (Maob, Rattus norvegicus, UniProt P19643)

Compound | target | observed | mode | technique | time | pH | IC50 [µM]
COc1ccc(-c2cc(C(N)=O)ncc2OCc2cn(C)cn2)c(F)c1 | GRM2 | ion flux | antagonist |  |  |  | 0.092
CC(C)C[C@H](NC(=O)[C@H](Cc1ccccc1)NC(=O)[C@H](Cc1ccc(O)cc1)NC(=O)CNC(=O)[C@H](CCCNC(=N)N)NC(=O)[C@H](CO)NC(=O)[C@H](CCC(N)=O)NC(=O)[C@H](CO)NC(=O)[C@H](C)NC(=O)[C@H](Cc1ccccc1)NC(=O)[C@@H]1CCCN1C(=O)[C@H](CO)NC(=O)[C@H](CCC(N)=O)NC(=O)[C@H](Cc1ccccc1)NC(=O)[C@H](CCC(=O)O)NC(=O)[C@H](CCC(=O)O)NC(=O)[C@H](CC(=O)O)NC(=O)[C@@H](NC(=O)[C@H](CCCNC(=N)N)NC(=O)[C@@H](N)Cc1ccccc1)C(C)C)C(=O)N[C@@H](Cc1ccccc1)C(=O)N[C@@H](CCCNC(=N)N)C(=O)N1CCC[C@H]1C(=O)N[C@@H](CCCNC(=N)N)C(=O)N[C@@H](CC(N)=O)C(N)=O | NMUR1 | ligand displacement |  | radioligand |  |  | 0.000107
O=C(Cc1ccc(Nc2ncnc3[nH]ccc23)cc1)Nc1ccc(F)c(Cl)c1 | Proto-oncogene tyrosine-protein kinase receptor Ret (RET, Homo sapiens, UniProt P07949) | enzyme activity | inhibitor | mobility shift |  |  | > 20
O=C(Nc1ccccc1F)NC12CC3CC(CC(C3)C1)C2 | EPHX2 | enzyme activity | inhibitor | fluorescence |  |  | 0.0037
Oc1c2ccccc2c2c3c(cccc13)N=N2 | Tyrosine-protein kinase JAK2 (JAK2, Homo sapiens, UniProt O60674) | enzyme activity | inhibitor |  |  |  | 0.736
COc1cc2nccc(Oc3ccc(NC(=O)c4cc5c(n(-c6ccccc6)c4=O)CCCC5=O)nc3)c2cc1OC | LCK | enzyme activity in cells | inhibitor | ATP luminescence |  |  | > 0.1
CN(C)CC#Cc1ccc2[nH]c3c(c2c1)-c1nc(N)ncc1CCC3 | Dual specificity mitogen-activated protein kinase kinase 4 (MAP2K4, Homo sapiens, UniProt P45985) | enzyme activity | inhibitor | radiometric |  |  | > 10
CCCCCCCCN1CC2=C(C1=O)C(c1ccccc1O)NC(=O)N2 (centres unmarked) | ALPI | enzyme activity | inhibitor | absorbance |  |  | 8.71
O=C(Nc1ccccc1)NC12CC3CC(CC(C3)C1)C2 | EPHX2 | enzyme activity | inhibitor | fluorescence |  |  | 0.0165
COc1ccc(N2CC3=C(C2=O)C(c2ccc(O)cc2)NC(=O)N3)cc1 (centres unmarked) | ALPI | enzyme activity | inhibitor | absorbance |  |  | 9.43
Nc1nc(NCc2ccccc2CO)c2[nH]cnc2n1 | Methylated-DNA--protein-cysteine methyltransferase (MGMT, Homo sapiens, UniProt P16455) | enzyme activity | inhibitor |  | 30 min |  | > 1000
Cc1cnc(-c2ccc(-c3ccc(NC(=O)Nc4c(F)cc(F)cc4F)cc3F)c3c2C(=O)NC3)[nH]1 | LCK | enzyme activity | inhibitor |  |  |  | 0.0007
COc1ccc2cc(C=NN=C3CS(=O)(=O)N(C)c4ccccc43)c(Cl)nc2c1 | Maob | enzyme activity | inhibitor | fluorescence |  |  | 2.22
COc1ccc(-c2cc(C(N)=O)ncc2OCc2ccn(C)n2)c(F)c1 | GRM2 | ion flux | antagonist |  |  |  | 0.021
COc1ccc2c(Oc3ccc4c(C(=O)Nc5ccccc5N)cccc4c3)ccnc2c1 | LCK | enzyme activity | inhibitor |  |  |  | > 0.5
CC(C)(C)n1nc(-c2cnc3cc(OC4CC4)ccc3c2)c(C(N)=O)c1N | Mitogen-activated protein kinase kinase kinase 10 (MAP3K10, Homo sapiens, UniProt Q02779) | cell-free assay |  |  |  |  | > 10
CC/C(=N\NC(=O)C(C)Nc1ccccc1)c1ccc(O)c(C)c1O (centres unmarked) | Serine/threonine-protein kinase LATS2 (LATS2, Homo sapiens, UniProt Q9NRM7) | enzyme activity | inhibitor |  |  |  | 0.00409
CC1=C(CC(=O)O)c2cc(F)ccc2/C1=C\c1ccc([S+](C)[O-])cc1 (centres unmarked) | Aldo-keto reductase family 1 member B1 (AKR1B1, Homo sapiens, UniProt P15121) | enzyme activity | inhibitor | absorbance |  | pH 6.2 | 0.3
Nc1ncc2c(n1)-c1c([nH]c3ccc(C#CC4CC4)cc13)CCCC2 | Phosphatidylinositol 5-phosphate 4-kinase type-2 gamma (PIP4K2C, Homo sapiens, UniProt Q8TBX8) | target engagement in cells |  | BRET |  |  | > 10

Compound | target | observed | mode | technique | time | pH | IC50 [µM]
CCCCCCCCN1CC2=C(C1=O)C(c1ccc(O)cc1)NC(=O)N2 (centres unmarked) | ALPI | enzyme activity | inhibitor | absorbance |  |  | 8.23
CC(=NN=C1CS(=O)(=O)N(C)c2ccccc21)c1cc(C)sc1C | Maob | enzyme activity | inhibitor | fluorescence |  |  | 2.61
COc1ccc(-c2cc(C(N)=O)ncc2OCc2ccnc(C)c2)c(F)c1 | GRM2 | ion flux | antagonist |  |  |  | 0.059
CNc1nc(C)nc(N[C@H]2CCC[C@@H](C(=O)NCc3ccc(C#N)cc3C(F)(F)F)C2)n1 | EPHX2 | enzyme activity | inhibitor |  |  |  | 0.0004
O=C1NC2=C(C(=O)N(Cc3ccccc3)C2)C(c2ccccc2O)N1 (centres unmarked) | ALPI | enzyme activity | inhibitor | absorbance |  |  | 7.67
CN1c2ccccc2C(=NN=Cc2cc3ccc(Cl)cc3nc2Cl)CS1(=O)=O | Maob | enzyme activity | inhibitor | fluorescence |  |  | 1.21
Cc1ccc(C(=O)Nc2ccc(Oc3cc4cnn(C)c4cc3-c3cn[nH]c3)c(F)c2)c(=O)n1-c1ccc(F)cc1 | Proto-oncogene tyrosine-protein kinase receptor Ret (RET, Homo sapiens, UniProt P07949, C634W) | phosphorylation in cells | inhibitor | western blot |  |  | 2
CC(C)C[C@H](NC(=O)[C@H](Cc1ccccc1)NC(=O)[C@@H](N)Cc1ccc(O)cc1)C(=O)N[C@@H](Cc1ccccc1)C(=O)N[C@@H](CCCNC(=N)N)C(=O)N1CCC[C@H]1C(=O)N[C@@H](CCCNC(=N)N)C(=O)N[C@@H](CC(N)=O)C(N)=O | NMUR1 | ligand displacement |  | radioligand |  |  | 0.000661
CN1CCN(c2ccc(Nc3ncc4cc(C#N)c(=O)n(C5CCCC5)c4n3)cc2)CC1 | MAP/microtubule affinity-regulating kinase 4 (MARK4, Homo sapiens, UniProt Q96L34) | enzyme activity | inhibitor |  |  |  | 0.403
CC(=NN=C1CS(=O)(=O)N(C)c2ccccc21)c1ccc([N+](=O)[O-])s1 | Maob | enzyme activity | inhibitor | fluorescence |  |  | 1.25
CNC(=O)c1cc2c(Oc3ccc(NC(=O)C4(C(=O)Nc5ccc(F)cc5)CC4)cc3)ccnc2cc1OC | LCK | enzyme activity | inhibitor | radiometric |  |  | 0.012
COc1ccc(-c2cc(C(N)=O)ncc2OCc2ccnc(OC)c2)c(F)c1 | GRM2 | ion flux | antagonist |  |  |  | 0.135
O=C(CCCCCCCCc1ccc(O)c(O)c1)c1c(O)cccc1O | EPHX2 | enzyme activity | inhibitor | fluorescence |  |  | 25.9
CC12CC3CC(C1)CC(NC(=O)Nc1ccccc1F)(C3)C2 | EPHX2 | enzyme activity | inhibitor | fluorescence |  |  | 0.0015
COc1ccc(-c2cc(C(N)=O)ncc2OCc2noc(C)n2)c(F)c1 | GRM2 | ion flux | antagonist |  |  |  | 0.158
COc1ccc(N2CC3=C(C2=O)C(c2ccccc2O)NC(=O)N3)cc1 (centres unmarked) | ALPI | enzyme activity | inhibitor | absorbance |  |  | 4.87
CC(O)C(C)C(=O)N1CCC(NC(=O)Nc2ccc(OC(F)(F)F)c(F)c2)CC1 (centres unmarked) | EPHX2 | enzyme activity | inhibitor |  |  |  | 0.0001
Cc1ccc2cc(C=NN=C3CS(=O)(=O)N(C)c4ccccc43)c(Cl)nc2c1 | Maob | enzyme activity | inhibitor | fluorescence |  |  | 1.05
O=C1NC2=C(C(=O)N(c3ccc(F)cc3)C2)C(c2ccccc2O)N1 (centres unmarked) | ALPI | enzyme activity | inhibitor | absorbance |  |  | 6.54
